Reference: ChEMBL document CHEMBL5356984 (RSC Med Chem, 2023)
Activity calls are given as the source filed them. The calls are words filed in the database; no cut-off is given here.

Key:
[1] = Thermal stability of compound in boiling toluene at 120 degreeC at 1 mg/ml measured for approximately 12 hrs by HPLC analysis; type: physicochemical
Outline: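 Compound at 1 mg mL−1 was heated in distilled boiling toluene at 120 °C for 0–24 h. Remaining percentage was measured by HPLC on a C18 column (5 µm, 4.6 × 250 mm) with MeOH/H2O gradients: 70→100% or 45→100% MeOH over 2–15 min, held at 100% to 20 min, then re-equilibrated.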

SK-BR-3 [2] = assay: Induction of apoptosis in human SK-BR-3 cells assessed as early apoptotic cells at 20 uM incubated for 36 hrs by Annexin V/PI staining based flow cytometry (reference value: 2.73 %); type: functional
SK-BR-3 [3] = assay: Induction of apoptosis in human SK-BR-3 cells assessed as early apoptotic cells at 5 uM incubated for 36 hrs by Annexin V/PI staining based flow cytometry (reference value: 2.73 %); type: functional
MCF7 [4] = assay: Induction of apoptosis in human MCF7 cells assessed as late apoptotic cells at 20 uM incubated for 36 hrs by Annexin V/PI staining based flow cytometry (reference value: 6.02 %); type: functional
MCF7 [5] = assay: Induction of apoptosis in human MCF7 cells assessed as viable cells at 20 uM incubated for 36 hrs by Annexin V/PI staining based flow cytometry (reference value: 90.5 %); type: functional; conditions: read-out: Activity
MCF7 [6] = assay: Induction of apoptosis in human MCF7 cells assessed as early apoptotic cells at 5 uM incubated for 36 hrs by Annexin V/PI staining based flow cytometry (reference value: 1.13 %); type: functional
MCF7 [7] = assay: Induction of cell cycle arrest in human MCF7 cells assessed as accumulation of cells at G1 phase at 5 to 10 uM incubated for 36 hrs by PI staining based flow cytometry; type: functional; conditions: dose 5-10 µM
Outline: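 Following 36 h treatment (0, 5, 10 μM), trypsinized cells fixed overnight in 70% ethanol, treated with RNase (0.2 mg/mL) and PI (0.1 mg/mL) for 20 min, then analysed by flow cytometry for cell-cycle distribution; n = 3 versus control.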

MDA-MB-231 = assay: Antiproliferative activity against human MDA-MB-231 cells assessed as inhibition of cell viability measured after 48 hrs by MTT assay; type: functional, cell-based; conditions: MDA-MB-231, 48 h
Outline: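 MTT cell viability read-out; IC50 obtained by non-linear regression of concentration–response data; values are mean ± SD of three independent experiments.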

- Stability [1]: Stable
- IC50 (MDA-MB-231): 11.7 µM
SMILES: CN1CCN(/C=C/C(=O)/C=C/c2cccc(O[Si](C)(C)C(C)(C)C)c2)CC1
- Activity (SK-BR-3 [2]): 47.7%
- Activity (SK-BR-3 [3]): 2.76%
- Activity (MCF7 [4]): 28.4%
- viability at 20 µM (MCF7 [5]): 51.7%
- Activity (MCF7 [6]): 1.58%
- Activity (MCF7 [7]): Active
